In ChEMBL document CHEMBL4038284, “Synthesis of novel quinoline-based 4,5-dihydro-1H-pyrazoles as potential anticancer, antifungal, antibacterial and antiprotozoal agents” (Eur J Med Chem, 2017):
≈ marks a conversion by molar mass, not a printed value. Calls of active or inactive are those of the source. No cut-off for these calls is given here.

Columns and labels:
[1] = tested on: Klebsiella pneumoniae; test: Antibacterial activity against carbapenemase positive Klebsiella pneumoniae BAA 1705 after 24 hrs by resazurin dye based microdilution assay; assay type: functional; details: BAA 1705, 24 h
In short: (§1)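 MIC taken as the lowest concentration giving visible inhibition and/or by resazurin (1 mg/mL). Gentamicin was the control. Run in duplicate, repeated at least three times.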

[2] = tested on: Leishmania panamensis; test: Antileshmanial activity against EpiR/GFP fused Leishmania panamensis MHOM/CO/87/UA140 intracellular amastigotes infected in human […] cells after 72 hrs by flow cytometric method; assay type: functional, cell-based; details: MHOM/CO/87/UA140, 72 h
In short: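 PMA-treated U-937 cells (3 × 10^5 cells/mL) infected with stationary-phase GFP L. panamensis promastigotes (15:1), 3 h at 34 °C, then washed. After 24 h, compounds added at 50, 12.5, 3.125 and 0.78 µg/mL for 72 h at 37 °C. EC50 by Probit; triplicate, two experiments.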

[3] = tested on: K562; test: Growth inhibition of human K562 cells at 10 uM incubated for 48 hrs by sulforhodamine B assay; assay type: functional, cell-based
In short: (§2)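 NCI 60-line panel, single 10 μM dose. Cells were grown in RPMI-1640 with 5% FBS and 2 mM L-glutamine and pre-incubated 24 h before compound addition (DMSO stock). Exposure was 48 h at 37 °C, 5% CO2. Cells were fixed with cold TCA (10% final), stained with 0.4% SRB, bound dye dissolved in 10 mM Tris base, A515 read. Growth was taken relative to time-zero and untreated control plates.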

[4] = tested on: MOLT-4; test: Growth inhibition of human MOLT4 cells at 10 uM incubated for 48 hrs by sulforhodamine B assay; assay type: functional, cell-based; in short: as §2
[5] = tested on: SR; test: Growth inhibition of human SR cells at 10 uM incubated for 48 hrs by sulforhodamine B assay; assay type: functional, cell-based
In short: (§3)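 NCI-60 single-dose screen at 10 µM for 48 h. Cells were grown in RPMI-1640 with 5% FBS and 2 mM L-glutamine and preincubated 24 h before compound. Time-zero plates were TCA-fixed at compound addition. After exposure, cells were TCA-fixed, stained with SRB and read at 515 nm. Percentage growth was calculated against time-zero and untreated-control absorbances.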

[6] = tested on: NCI-H226; test: Growth inhibition of human NCI-H226 cells at 10 uM incubated for 48 hrs by sulforhodamine B assay; assay type: functional, cell-based; in short: as §2
[7] = tested on: NCI-H460; test: Growth inhibition of human NCI-H460 cells at 10 uM incubated for 48 hrs by sulforhodamine B assay; assay type: functional, cell-based; in short: as §2
[8] = tested on: HT-29; test: Growth inhibition of human HT-29 cells at 10 uM incubated for 48 hrs by sulforhodamine B assay; assay type: functional, cell-based; in short: as §2
[9] = tested on: SW-620; test: Growth inhibition of human SW620 cells at 10 uM incubated for 48 hrs by sulforhodamine B assay; assay type: functional, cell-based; in short: as §3
[10] = tested on: SF-295; test: Growth inhibition of human SF295 cells at 10 uM incubated for 48 hrs by sulforhodamine B assay; assay type: functional, cell-based; in short: as §2
[11] = tested on: SF-539; test: Growth inhibition of human SF539 cells at 10 uM incubated for 48 hrs by sulforhodamine B assay; assay type: functional, cell-based; in short: as §2
[12] = tested on: Malme-3M; test: Growth inhibition of human MALME-3M cells at 10 uM incubated for 48 hrs by sulforhodamine B assay; assay type: functional, cell-based; in short: as §2
[13] = tested on: M14; test: Growth inhibition of human M14 cells at 10 uM incubated for 48 hrs by sulforhodamine B assay; assay type: functional, cell-based; in short: as §2
[14] = tested on: MDA-MB-435; test: Growth inhibition of human MDA-MB-435 cells at 10 uM incubated for 48 hrs by sulforhodamine B assay; assay type: functional, cell-based; in short: as §2
[15] = tested on: 786-0; test: Growth inhibition of human 786-0 cells at 10 uM incubated for 48 hrs by sulforhodamine B assay; assay type: functional, cell-based
In short: (§4)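 NCI 60-cell-line screen at a single 10 µM dose. Cells in RPMI-1640 with 5% FBS and 2 mM L-glutamine, pre-incubated 24 h, then treated for 48 h at 37 °C. TCA fixation, sulforhodamine B staining, absorbance at 515 nm. Percentage growth calculated against time-zero and untreated controls.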

[16] = tested on: PC-3; test: Growth inhibition of human PC3 cells at 10 uM incubated for 48 hrs by sulforhodamine B assay; assay type: functional, cell-based; in short: as §2
[17] = tested on: BT-549; test: Growth inhibition of human BT549 cells at 10 uM incubated for 48 hrs by sulforhodamine B assay; assay type: functional, cell-based; in short: as §4
[18] = tested on: MDA-MB-468; test: Growth inhibition of human MDA-MB-468 cells at 10 uM incubated for 48 hrs by sulforhodamine B assay; assay type: functional, cell-based; in short: as §2
[19] = tested on: Cryptococcus neoformans; test: Antifungal activity against Cryptococcus neoformans ATCC 32264 incubated for 48 hrs under dark condition by broth microdilution method; assay type: functional; details: ATCC 32264, 48 h
In short: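 CLSI M27-A3 broth microdilution in RPMI-1640, DMSO ≤1%, compounds at 250-0.98 µg/mL final. Inoculum 1-5 × 10^3 CFU/mL. Incubated 48 h at 30 °C in a moist dark chamber, read at OD405. MIC80 and MIC50 taken from % inhibition dose-response curves (mean ± SEM, triplicate). Amphotericin B was the positive control.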

[20] = tested on: Candida albicans; test: Growth inhibition of Candida albicans ATCC 10231 at 250 ug/ml incubated for 48 hrs under dark condition by broth microdilution method relative to control; assay type: functional; details: ATCC 10231, 48 h, read-out: GI
In short: (§5)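 CLSI M27-A3 broth microdilution in RPMI-1640, DMSO ≤1%. Inoculum 1-5 × 10^3 CFU/mL. Incubated 48 h at 30 °C, dark. % inhibition = 100 − (OD405 test − sterility control)/(OD405 growth control − sterility control), with growth and sterility control wells. Triplicate.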

[21] = tested on: Candida albicans; test: Growth inhibition of Candida albicans ATCC 10231 at 125 ug/ml incubated for 48 hrs under dark condition by broth microdilution method relative to control; assay type: functional; details: ATCC 10231, 48 h, read-out: GI; in short: as §5
[22] = tested on: Candida albicans; test: Growth inhibition of Candida albicans ATCC 10231 at 62.5 ug/ml incubated for 48 hrs under dark condition by broth microdilution method relative to control; assay type: functional; details: ATCC 10231, 48 h, read-out: GI; in short: as §5
[23] = tested on: Cryptococcus neoformans; test: Growth inhibition of Cryptococcus neoformans ATCC 32264 at 250 ug/ml incubated for 48 hrs under dark condition by broth microdilution method relative to control; assay type: functional; details: ATCC 32264, 48 h, read-out: GI; in short: as §5
[24] = tested on: Cryptococcus neoformans; test: Growth inhibition of Cryptococcus neoformans ATCC 32264 at 7.8 ug/ml incubated for 48 hrs under dark condition by broth microdilution method relative to control; assay type: functional; details: ATCC 32264, 48 h, read-out: GI; in short: as §5
[25] = tested on: Pseudomonas aeruginosa; test: Antibacterial activity against Pseudomonas aeruginosa ATCC 27853 after 24 hrs by resazurin dye based microdilution assay; assay type: functional; details: ATCC 27853, 24 h; in short: as §1
[26] = tested on: Neisseria gonorrhoeae; test: Antibacterial activity against beta lactamase positive Neisseria gonorrhoeae ATCC 31426 by oxidase test; assay type: functional
In short: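 Agar dilution MIC on GC agar with 1% isovitalex containing increasing compound concentrations. Plates inoculated with about 1×10^4 CFU (5 µL). MIC is the lowest concentration that inhibited growth, with growth confirmed by oxidase test. Run in duplicate, repeated at least three times.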

SMILES	MIC [1] [µg/mL]	EC50 [2] [µg/mL]	growth inhibition (GI) [3]	growth inhibition (GI) [4]	growth inhibition (GI) [5]	growth inhibition (GI) [6]	growth inhibition (GI) [7]	growth inhibition (GI) [8]	growth inhibition (GI) [9]	growth inhibition (GI) [10]	growth inhibition (GI) [11]	growth inhibition (GI) [12]	growth inhibition (GI) [13]	growth inhibition (GI) [14]	growth inhibition (GI) [15]	growth inhibition (GI) [16]	growth inhibition (GI) [17]	growth inhibition (GI) [18]	MIC50 [19] [µg/mL]	MIC80 [19] [µg/mL]	other results
COc1ccc(C2=NN(C=O)C(c3cccc(Nc4ccnc5cc(Cl)ccc45)c3)C2)cc1 (stereo unspecified)	> 1000	33.1 (≈ 72.5 µM)	Active	Active	Active	Active	Active	Active	Active	Active	Active	Active	Active	Active	Active	Active	Active	Active	125 (≈ 274 µM)	≥ 250	inhibition of growth at 250 µg/mL [20]: 34.5%; inhibition of growth at 125 µg/mL [21]: 28%; inhibition of growth at 62.5 µg/mL [22]: 20.1%; inhibition of growth at 250 µg/mL [23]: 55.4%; inhibition of growth at 7.8 µg/mL [24]: 13.4%; MIC [25]: > 1000 µg/mL; MIC [26]: > 1000 µg/mL
COc1ccc(C(=O)/C=C/c2cccc(Nc3ccnc4cc(Cl)ccc34)c2)cc1	> 1000	2.65 (≈ 6.39 µM)	Active	Active	Active	Active	Active	Active	Active	Active	Active	Active	Active	Active	Active	Active	Active	Active	≥ 250	≥ 250	inhibition of growth at 250 µg/mL [20]: 59.6%; inhibition of growth at 125 µg/mL [21]: 46.8%; inhibition of growth at 62.5 µg/mL [22]: 41.1%; inhibition of growth at 250 µg/mL [23]: 46.1%; inhibition of growth at 7.8 µg/mL [24]: 2.47%; MIC [25]: > 1000 µg/mL; MIC [26]: > 1000 µg/mL
COc1cc(C(=O)/C=C/c2cccc(Nc3ccnc4cc(Cl)ccc34)c2)cc(OC)c1OC	> 1000	5.92 (≈ 12.5 µM)	Active	Active	Active	Active	Active	Active	Active	Active	Active	Active	Active	Active	Active	Active	Active	Active	≥ 250	≥ 250	inhibition of growth at 250 µg/mL [20]: 13.7%; inhibition of growth at 125 µg/mL [21]: 10.7%; inhibition of growth at 62.5 µg/mL [22]: 7.6%; inhibition of growth at 250 µg/mL [23]: 7.12%; inhibition of growth at 7.8 µg/mL [24]: 0%; MIC [25]: > 1000 µg/mL; MIC [26]: > 1000 µg/mL
